procasp3 activ: activators of human procaspase-3 D3A mutant, primary screen, biochemical, absorbance, PC-3 D3A mutant, single concentration. Caspase-3 (Homo sapiens), P42574. recombinant procaspase-3 D3A, Ac-DEVD-pNA absorbance 405 nm. activation, % at 8.5 µM. hit rate 0.11% among 330,000;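 active = activation above the mean of all tested compounds plus 3 SD, cut at about 21% in these data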;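 also: 0% = DMSO alone and 100% = DMSO wells spiked with extra 5 µM PC-3 D3A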
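Test system: Procaspase-3 D3A mutant, all three cleavage aspartates alanine | Dosing: Single dose, 8.5 µM nominal compound, 0.8% DMSO | Schedule: 1 h preincubation, 2 h reaction | Technique: 405 nm absorbance of p-nitroaniline, reads at 0 and 120 min | Repeats: One well per compound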
procasp7 counter: procaspase-7 activators, primary screen, counter-screen for procaspase-3 activator project, biochemical, absorbance, HTS, human | recombinant procaspase-7, Ac-DEVD-pNA absorbance 405 nm; D23A/D198A/D206A triple mutant, cannot self-cleave; scale: DMSO 0, 5 µM enzyme 100 | hit rate 0.093% among 330,000 | activation, % at 8.5 µM;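 active = percent activation above the screen-wide mean plus 3 SD, cut at about 25% in these data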
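Test system: Procaspase-7 triple mutant (PC-7 D3A). Also added: Ac-DEVD-pNA substrate, 400 µM as added. Schedule: 1 h enzyme–compound preincubation and 2 h substrate reaction, both 25 °C. Signal: p-Nitroaniline absorbance at 405 nm, read at 0 and 120 min. Control set: low DMSO alone, high DMSO plus 5 µM PC-7.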
PLC-gamma1 inh: PLC-gamma1 enzyme inhibitors, primary screen, biochemical, fluorescence, purified enzyme; 1-phosphatidylinositol 4,5-bisphosphate phosphodiesterase gamma-1 (Homo sapiens), P19174; fluorogenic substrate; inhibition, % at 12.2 µM; hit rate 0.84% among 370,000; AID 720700, 2013; in the data active = inhibition above about 9.5%
PLC-beta3 inh: human PLC-beta3 inhibitors, primary screen, biochemical, fluorescence. 1-phosphatidylinositol 4,5-bisphosphate phosphodiesterase beta-3 (Homo sapiens), Q01970. Purified PLC-beta3, fluorogenic substrate. inhibition, % at 12.2 µM. hit rate 0.18% among 370,000. AID 720704, 2013; in the data active = inhibition above about 11%;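 also: 0% = median of compound wells on plate and 100% = full blocker control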
Target sequence (Q01970 whole entry, looked up): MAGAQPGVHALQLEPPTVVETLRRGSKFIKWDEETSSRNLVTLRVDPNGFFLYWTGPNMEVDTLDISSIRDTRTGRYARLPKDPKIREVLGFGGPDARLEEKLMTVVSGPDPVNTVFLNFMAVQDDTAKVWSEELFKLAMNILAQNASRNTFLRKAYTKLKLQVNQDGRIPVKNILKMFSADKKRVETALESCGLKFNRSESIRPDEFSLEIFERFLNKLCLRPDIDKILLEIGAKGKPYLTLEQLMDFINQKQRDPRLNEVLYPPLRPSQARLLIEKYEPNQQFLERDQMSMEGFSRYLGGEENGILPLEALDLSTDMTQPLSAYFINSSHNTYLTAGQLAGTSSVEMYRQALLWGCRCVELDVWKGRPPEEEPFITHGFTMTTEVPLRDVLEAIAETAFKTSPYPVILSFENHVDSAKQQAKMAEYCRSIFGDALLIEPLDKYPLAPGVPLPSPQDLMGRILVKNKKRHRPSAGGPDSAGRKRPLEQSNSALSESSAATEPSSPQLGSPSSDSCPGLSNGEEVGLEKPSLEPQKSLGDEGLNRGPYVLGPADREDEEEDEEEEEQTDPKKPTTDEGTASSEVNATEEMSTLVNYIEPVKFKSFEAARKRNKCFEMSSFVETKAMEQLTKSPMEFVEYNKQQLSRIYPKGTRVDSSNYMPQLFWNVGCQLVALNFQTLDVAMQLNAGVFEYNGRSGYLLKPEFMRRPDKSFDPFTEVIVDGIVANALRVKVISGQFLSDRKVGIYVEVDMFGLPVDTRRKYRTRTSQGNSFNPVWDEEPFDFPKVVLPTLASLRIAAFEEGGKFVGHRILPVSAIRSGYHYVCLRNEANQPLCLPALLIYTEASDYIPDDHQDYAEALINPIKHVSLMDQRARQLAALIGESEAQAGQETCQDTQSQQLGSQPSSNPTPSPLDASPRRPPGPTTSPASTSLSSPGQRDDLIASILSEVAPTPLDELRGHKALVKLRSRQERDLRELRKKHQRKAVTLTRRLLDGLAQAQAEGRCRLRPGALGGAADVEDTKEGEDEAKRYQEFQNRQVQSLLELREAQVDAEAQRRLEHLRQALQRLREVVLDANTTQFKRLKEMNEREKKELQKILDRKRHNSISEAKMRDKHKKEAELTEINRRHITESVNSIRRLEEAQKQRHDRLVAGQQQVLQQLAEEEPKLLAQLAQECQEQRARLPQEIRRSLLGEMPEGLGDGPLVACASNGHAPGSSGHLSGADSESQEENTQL
Arr AP2 block: inhibitors of beta-arrestin/AP2 binding, primary screen, biochemical, GPCR trafficking, flow cytometry; beta-arrestin 1 C-terminal peptide binding to AP2 beta2-adaptin appendage (human); FITC-arrestin peptide / GST-AP2 beads; AP2 beta2 appendage carries R879A mutation; inhibition, % at 10 µM; hit rate 0.31% among 340,000; AID 504490, 2011;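 active = inhibition above a set limit, near 3 SD of compounds lacking own fluorescence, cut at about 54% in these data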;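 also: plate controls were DMSO wells for no effect and 5 µM unlabelled arrestin peptide for full effect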
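system = GST-tagged AP2 beta2-adaptin appendage (R879A) on 4 µm glutathione beads | reagent = FITC-labelled arrestin peptide probe, 50 nM final | schedule = compound with beads 12 min RT, then probe 1 h RT | signal = HyperCyt-sampled flow cytometry, FL1 channel, ex 488/em 535 nm | read-out = percent response from loss of bead-bound FITC fluorescence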
sPLA2-III inh: human group III sPLA2 inhibitors, primary screen, biochemical, QFRET, BODIPY PC-A2 liposome substrate | Group 3 secretory phospholipase A2 (Homo sapiens), Q9NZ20 | QFRET BODIPY PC-A2 liposome hydrolysis, fluorescence | inhibition, % at 12.2 µM | hit rate 0.56% among 370,000 | AID 743126, 2013;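 active = inhibition above mean plus 3 SD of compounds lying within the high and low control bounds, cut at about 19% in these data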;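 also: 0% = median of test compound wells and 100% = no enzyme DMSO wells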
Arr-AP2 CP1: inhibitors of arrestin peptide binding to AP2, confirmation, biochemical, cherry pick 1, flow cytometry beads; shares compounds with Arr AP2 block; GST-AP2 beads, FITC arrestin peptide binding; GST-fused beta2-adaptin appendage, R879A mutant; inhibition, % at 10 µM; hit rate 2% among 1,300;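 active = inhibition above a set limit, roughly 3 SD of non-fluorescent compound noise, cut at about 38% in these data; inactive = inhibition at or below that limit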;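 also: loss of bead fluorescence from 50 nM FITC arrestin peptide bound to appendage; 0% = negative control wells and 100% = excess unlabelled arrestin peptide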
GST GSH counter: GST-fluorescein capture on glutathione beads, confirmation, artefact control for arrestin-AP2 inhibitor project, biochemical, cherry pick 1, flow cytometry. hit rate 2% among 1,300. inhibition, % at 10 µM. shares compounds with Arr AP2 block. GST-fluorescein binding to GSH beads, fluorescence, counter-screen;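 active = inhibition above 50%, about 3 SD of the inhibition seen with non-fluorescent compounds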;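 also: fluorescein maleimide labelled GST captured on 4 micron glutathione beads; higher means more loss of bead fluorescence from quenching or blocked binding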
Active calls of the source: *; i = inactive; . = not tested or not shown. Sampled rows, rich in hits. Any-hit rate of the full collection: about 1.9%.

SMILES	procasp3 activ	procasp7 counter	PLC-gamma1 inh	PLC-beta3 inh	Arr AP2 block	sPLA2-III inh	Arr-AP2 CP1	GST GSH counter
O=C(CCc1nc(-c2ccccc2F)no1)NCCc1c[nH]c2ccccc12	.	.	-1	-2	.	-49	.	.
CCn1c(=O)n(CC)c2cc(N3CCCC3)c(NC(=O)c3ccc(F)cc3)cc21	0	-10	-65	-101	7	2	11	1
Cc1ccc(N(C)S(=O)(=O)c2cccc(C(=O)N(C)Cc3cnn(-c4ccccc4)c3)c2)cc1	.	.	4	0	13	-1	.	.
COc1ccc2c(c1)[C@H]1[C@H](CO2)[C@H](c2ccccc2)[C@]2(C)C(=O)Nc3cc(C)ccc3C(=O)N12	2	1	-6	-9	2	-2	.	.
COc1ccc(NC(=O)CCCn2c(=O)[nH]c3ccccc3c2=O)cc1	2	12	1	-1	9	5	-14	-6
CCNc1nc(C#N)nc2c1ncn2-c1cc(F)cc(F)c1	1	9	-5	-6	-5	-2	.	.
COc1ccc(CNC[C@H]2O[C@@H](n3ccc(=O)[nH]c3=O)[C@H](O)[C@@H]2O)cc1OC	.	.	1	6	10	4	.	.
Cc1ccc(Cn2cc(CN3[C@H](c4ccccc4)COc4cc(Br)ccc4S3(=O)=O)nn2)cc1	.	.	-1	0	.	-63	.	.
COc1ccc(NC(=O)c2cccc(S(=O)(=O)N3CCOCC3)c2)cc1	5	0	1	-2	61*	-2	-6	-6
C=C(O[C@H]1[C@H](O)CC=C(C(=O)O)[C@@H]1O)C(=O)O	.	.	1	0	.	3	.	.
CC(C)c1ccc2c(c1)CCC1C(C)(CN)CCCC21C (stereo not drawn)	-3	-5	6	2	11	19	.	.
CO/N=C/C(c1ccc(Cl)nc1)S(=O)(=O)c1ccccc1 (stereo not drawn)	2	1	2	1	57*	1	14	-3
CCOc1ccc(C(C)=O)cc1N1C(=O)C2C3C=CC(O3)C2C1=O (stereo not drawn)	-20	-46	.	.	78*	.	-2	-6
O=C(Cn1c(=O)[nH]c2ccccc2c1=O)Nc1ccc2c(c1)OCO2	-3	-2	-5	-9	-2	5	1	0
CCn1ncc(Br)c1C(=O)NC1CCCCCCC1	.	.	0	-11	60*	8	-3	-8
COc1cccc2cc(C(=O)OCC(=O)NCc3ccc4c(c3)OCO4)c(=O)oc12	3	3	-3	-8	9	1	.	.
COC1c2ccccc2C(=O)N1Cc1ccc(F)cc1 (stereo not drawn)	6	8	0	-2	61*	5	8	-10
Nc1ncc(Br)cc1S(=O)(=O)Nc1ccccc1F	1	-1	-1	-5	58*	-13	3	-11
COc1ccc(NC(=O)CCCCn2c(=O)[nH]c3ccccc3c2=O)cc1	3	7	0	2	5	8	-3	-3
CC(NCc1ccco1)C(=O)N1CCCC1 (stereo not drawn)	.	.	-3	-3	.	13	.	.
N#Cc1c(N)sc(=S)c2c1CCCC2	-18	-25	-24	-23	89*	-8	-3	-3
CCOc1ccc(NS(=O)(=O)c2cccc(C(=O)NCC3(N(C)C)CCCCC3)c2)cc1	.	.	7	1	-5	1	5	-12
COC(=O)[C@]1(Cc2ccccc2)NC=C(C(=O)c2ccc(F)cc2)[C@@H]1c1ccccc1	.	.	0	-2	.	-53	.	.
CCOCCCNC(=O)C1(O)c2ccccc2NC(=O)N1c1ccc(C)c(C)c1 (stereo not drawn)	6	11	7	3	3	-5	.	.
CCOC(=O)[C@]12CCCC3=C1N(CCC3)C(=O)[C@@H](CC(=O)NCCc1ccccc1OC)C2	.	.	1	4	.	-5	.	.
SMILES	procasp3 activ	procasp7 counter	PLC-gamma1 inh	PLC-beta3 inh	Arr AP2 block	sPLA2-III inh	Arr-AP2 CP1	GST GSH counter
CCOc1ccc(C(=O)Nc2cc3c(cc2N2CCCC2)n(CC)c(=O)n3CC)cc1OCC	-8	8	-226	-345	-3	5	0	-7
O=C(NN1CCOCC1)c1cccc(Cl)c1	-6	-1	0	-10	71*	6	1	-11
C/C(=N\OCc1nc2ccccc2c(=O)n1/N=C/c1cc([N+](=O)[O-])ccc1O)c1ccccc1	-25	-32	-16	-33	-2	-8	.	.
COc1ccc2nc(-c3ccccc3)cc(C(=O)OCC(=O)N3CC(C)OC(C)C3)c2c1 (stereo not drawn)	6	12	i	i	54*	-6	3	-2
Cc1ccc(NC(=O)Cn2ncn3c(cc4ccccc43)c2=O)cc1F	2	-6	0	-14	66*	-5	0	-4
CCOc1ncccc1C(=O)Nc1ccc(OC)c(S(=O)(=O)N2CCOCC2)c1	.	.	5	-3	0	6	1	3
Cn1c(=O)n(C)c2cc(N3CCCCC3)c(NC(=O)c3cccc(Cl)c3)cc21	3	-4	-146	-238	7	4	-6	-4
CN(C)S(=O)(=O)c1ccc(N2CCCC2)c(C(=O)NNC(=O)c2ccccc2)c1	-3	12	-2	-8	64*	11	0	4
CCCCNC(=O)Cn1nc([N+](=O)[O-])c([N+](=O)[O-])c1C	5	0	4	4	69*	3	18	-5
COc1cc(CN(C2CC2)S(=O)(=O)c2ccccc2Br)cc(OC)c1	-9	-6	0	-1	-1	-3	.	.
CCC(=O)Nc1ccc(C(=O)c2ccccc2)cc1	5	11	1	0	84*	-2	-1	-13
CCOc1ccc(-c2nc(CSCC(=O)NCc3ccco3)c(C)o2)cc1	-4	10	-2	0	98*	-9	5	-7
